Data reported in ChEMBL document CHEMBL4680127, “Rational design and Structure-Activity relationship of coumarin derivatives effective on HIV-1 protease and partially on HIV-1 reverse transcriptase” (Eur J Med Chem, 2020).

Legend:
[1] = system: Human immunodeficiency virus 1; assay: Antiviral activity against wild type HIV1 assessed as inhibitory effect on virus producing cells at 10 uM by cell based inhibition assay; format: functional
Outline: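 Late-stage single-round assay: compound at 10 μM was added to the medium of virus-producing cells 5 h after transfection and incubated 48 h. Pseudotyped virus from the supernatant then infected SupT1 cells for 48 h. Luciferase in the newly infected cells gave percent inhibition. Quadruplicate.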

[2] = target: Human immunodeficiency virus type 1 protease (Human immunodeficiency virus 1, UniProt Q72874); assay: Inhibition of recombinant HIV1 protease measured assessed as hydrolysis of fluorogenic substrate by FRET assay
Outline: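 Wild-type HIV-1 protease activity was read by FRET. Each assay was run in triplicate. IC50 values are means (±1 standard deviation) from three independent experiments.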

[3] = target: T1, Human immunodeficiency virus type 1 reverse transcriptase (Human immunodeficiency virus 1, UniProt Q72547); assay: Inhibition of HIV-1BH10 reverse transcriptase expressed in Escherichia coli assessed as polymerization by one-step real time RT-PCR assay
[4] = target: T1, Human immunodeficiency virus type 1 reverse transcriptase; assay: Inhibition of HIV-1 NL4-3 reverse transcriptase expressed in Escherichia coli assessed as polymerization by one-step real-time RT-PCR assay
[5] = system: Human immunodeficiency virus 1; assay: Antiviral activity against wild type HIV1 assessed as inhibitory effect on virus infected cells at 10 uM by cell based inhibition assay; format: functional
Outline: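 Single-round assay of the early stage: SupT1 cells were first infected with pseudotyped HIV-1, then exposed to compound at 10 μM for 48 h. Luciferase activity was measured and expressed as percent inhibition.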

[6] = system: Human immunodeficiency virus 1; assay: Antiviral activity against wild type HIV1 infected in human SupT1 cells assessed as inhibitory effect at 100 nM by cell based inhibition assay; format: functional; details: Human immunodeficiency virus 1, SUP-T1
Outline: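 1×10^6 SupT1 cells were infected with HIV-1 NL4-3 by spin infection, with 10 µg/mL polybrene and test agent at 100 nM present during infection. Activity is expressed as percent inhibition of viral growth.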

`CC(C)CN(C[C@@H](O)[C@H](Cc1ccccc1)NC(=O)O[C@H]1CO[C@H]2OCC[C@H]21)S(=O)(=O)c1ccc(N)cc1` showed an inhibition at 10 µM [1] of 30.8%.

`COc1ccc(S(=O)(=O)N(CC(C)C)C[C@@H](O)[C@H](Cc2ccccc2)NCc2cc(=O)oc3cc(O)ccc23)cc1` was tested, and the IC50 [2] was 0.053 µM and the inhibition at 10 µM [1] was 88.8%.

With `COc1ccc(S(=O)(=O)N(CC(C)C)C[C@@H](O)[C@H](Cc2ccccc2)NC(=O)Oc2c3occc3cc3ccc(=O)oc23)cc1` the IC50 [2] was 0.12 µM and the IC50 [3] was greater than 1000 µM.

For `COc1ccc(S(=O)(=O)N(CC(C)C)C[C@@H](O)[C@H](Cc2ccccc2)NC(=O)c2cc3ccc(OC)cc3oc2=O)cc1`, the IC50 [2] was 0.0467 µM, the IC50 [4] was 370 µM and the inhibition at 10 µM [5] was 8.28%.

`CC(C)CN(C[C@@H](O)[C@H](Cc1ccccc1)NC(=O)c1cc2ccc(O)cc2oc1=O)S(=O)(=O)c1ccc(N)cc1` gave an IC50 [2] of 0.0277 µM, an IC50 [4] of 554 µM and an inhibition at 10 µM [5] of 27%.

Work on `CC(C)CN(C[C@@H](O)[C@H](Cc1ccccc1)NC(=O)Oc1c2occc2cc2ccc(=O)oc12)S(=O)(=O)c1ccc([N+](=O)[O-])cc1` yielded an IC50 [2] of 1.53 µM and an IC50 [3] greater than 1000 µM.

`COc1ccc(S(=O)(=O)N(CC(C)C)C[C@@H](O)[C@H](Cc2ccccc2)NC(=O)Cc2cc(=O)oc3cc(O)ccc23)cc1` was tested, and the IC50 [2] was 0.00162 µM, the inhibition at 10 µM [1] was 82.9% and the inhibition at 0.1 µM [6] was 45.5%. The IC50 [4] was 459 µM.

`CC(C)CN(C[C@@H](O)[C@H](Cc1ccccc1)NC(=O)Cc1cc(=O)oc2cc(N(C)C)ccc12)S(=O)(=O)c1ccc([N+](=O)[O-])cc1` was tested, and the IC50 [2] was 0.276 µM, the IC50 [3] was greater than 1000 µM and the inhibition at 10 µM [5] was 14.7%.

With `CC(C)CN(C[C@@H](O)[C@H](Cc1ccccc1)NC(=O)c1cc2ccccc2oc1=O)S(=O)(=O)c1ccc(N)cc1` the IC50 [2] was 0.156 µM, the IC50 [4] was 75.3 µM and the inhibition at 10 µM [5] was 1.34%.

With `CC(C)CN(C[C@@H](O)[C@H](Cc1ccccc1)NCc1cc(=O)oc2cc(O)ccc12)S(=O)(=O)c1ccc([N+](=O)[O-])cc1` the IC50 [2] was 0.14 µM and the inhibition at 10 µM [1] was 73.2%.

`CC(C)CN(C[C@@H](O)[C@H](Cc1ccccc1)NC(=O)c1cc2ccccc2oc1=O)S(=O)(=O)c1ccc([N+](=O)[O-])cc1` showed an IC50 [2] of 0.298 µM, an IC50 [3] greater than 1000 µM and an inhibition at 10 µM [5] of 27.1%.

Compound `COc1ccc2c(CC(=O)N[C@@H](Cc3ccccc3)[C@H](O)CN(CC(C)C)S(=O)(=O)c3ccc([N+](=O)[O-])cc3)cc(=O)oc2c1` has an IC50 [2] of 0.0558 µM, an IC50 [4] of 373 µM and an inhibition at 10 µM [5] of 43.7%.

Compound `CC(C)CN(C[C@@H](O)[C@H](Cc1ccccc1)NC(=O)c1cc2ccc(O)cc2oc1=O)S(=O)(=O)c1ccc([N+](=O)[O-])cc1` has an IC50 [2] of 0.0621 µM, an inhibition at 10 µM [1] of 74% and an IC50 [4] of 189 µM. The inhibition at 10 µM [5] was 91%.

`COc1ccc(S(=O)(=O)N(CC(C)C)C[C@@H](O)[C@H](Cc2ccccc2)NC(=O)c2cc3ccc(O)cc3oc2=O)cc1` showed an IC50 [2] of 0.0395 µM, an IC50 [4] of 421 µM and an inhibition at 10 µM [5] of 12.3%.

`CC(C)CN(C[C@@H](O)[C@H](Cc1ccccc1)NC(=O)Cc1cc(=O)oc2cc(O)ccc12)S(=O)(=O)c1ccc([N+](=O)[O-])cc1` showed an IC50 [2] of 0.0111 µM, an inhibition at 10 µM [1] of 73.4% and an IC50 [4] of 367 µM. For the same compound, the inhibition at 10 µM [5] was 3.91%.

`COc1ccc(S(=O)(=O)N(CC(C)C)C[C@@H](O)[C@H](Cc2ccccc2)NC(=O)c2ccc3oc(=O)ccc3c2)cc1` showed an IC50 [2] of 0.00184 µM, an inhibition at 10 µM [1] of 99.5% and an IC50 [4] of 597 µM. It also gave an inhibition at 10 µM [5] of 1.26%.

With `CC(C)CN(C[C@@H](O)[C@H](Cc1ccccc1)NC(=O)c1ccc2oc(=O)ccc2c1)S(=O)(=O)c1ccc([N+](=O)[O-])cc1` the IC50 [2] was 0.0026 µM, the inhibition at 10 µM [1] was 98.5% and the IC50 [3] was greater than 1000 µM.

`CC(C)CN(C[C@@H](O)[C@H](Cc1ccccc1)NC(=O)Cc1cc(=O)oc2cc(N(C)C)ccc12)S(=O)(=O)c1ccc(N)cc1` showed an IC50 [2] of 0.0751 µM, an IC50 [4] of 572 µM and an inhibition at 10 µM [5] of 18.4%.

For `COc1ccc(S(=O)(=O)N(CC(C)C)C[C@@H](O)[C@H](Cc2ccccc2)NC(=O)Oc2ccc3c(C)cc(=O)oc3c2)cc1`, the IC50 [2] was 0.16 µM and the IC50 [3] was greater than 1000 µM.

`COc1ccc2cc(C(=O)N[C@@H](Cc3ccccc3)[C@H](O)CN(CC(C)C)S(=O)(=O)c3ccc(N)cc3)c(=O)oc2c1` was tested, and the IC50 [2] was 0.102 µM, the IC50 [4] was 706 µM and the inhibition at 10 µM [5] was 23.2%.

For `CC(C)CN(C[C@@H](O)[C@H](Cc1ccccc1)NC(=O)c1ccc2oc(=O)ccc2c1)S(=O)(=O)c1ccc(N)cc1`, the IC50 [2] was 0.0004 µM, the inhibition at 10 µM [1] was 98.7% and the IC50 [4] was 398 µM. For the same compound, the inhibition at 10 µM [5] was 5.61%.

Work on `COc1ccc2c(CC(=O)N[C@@H](Cc3ccccc3)[C@H](O)CN(CC(C)C)S(=O)(=O)c3ccc(N)cc3)cc(=O)oc2c1` yielded an IC50 [2] of 0.0154 µM, an IC50 [4] of 411 µM and an inhibition at 10 µM [5] of 7.72%.

`CC(C)CN(C[C@@H](O)[C@H](Cc1ccccc1)NC(=O)Cc1cc(=O)oc2cc(O)ccc12)S(=O)(=O)c1ccc(N)cc1` gave an IC50 [2] of 0.0379 µM, an inhibition at 10 µM [1] of 17.9% and an IC50 [3] greater than 1000 µM.

`COc1ccc(S(=O)(=O)N(CC(C)C)C[C@@H](O)[C@H](Cc2ccccc2)NC(=O)Cc2cc(=O)oc3cc(N(C)C)ccc23)cc1` was tested, and the IC50 [2] was 0.211 µM, the IC50 [4] was 355 µM and the inhibition at 10 µM [5] was 43.8%.

Compound `COc1ccc2cc(C(=O)N[C@@H](Cc3ccccc3)[C@H](O)CN(CC(C)C)S(=O)(=O)c3ccc([N+](=O)[O-])cc3)c(=O)oc2c1` has an IC50 [2] of 0.221 µM, an IC50 [3] greater than 1000 µM and an inhibition at 10 µM [5] of 0.45%.

`COc1ccc(S(=O)(=O)N(CC(C)C)C[C@@H](O)[C@H](Cc2ccccc2)NC(=O)Cc2cc(=O)oc3cc(OC)ccc23)cc1` was tested, and the IC50 [2] was 0.0155 µM, the IC50 [4] was 242 µM and the inhibition at 10 µM [5] was 17.7%.

For `Cc1cc(=O)oc2cc(OC(=O)N[C@@H](Cc3ccccc3)[C@H](O)CN(CC(C)C)S(=O)(=O)c3ccc([N+](=O)[O-])cc3)ccc12`, the IC50 [2] was 1.02 µM and the IC50 [3] was greater than 1000 µM.

Compound `COc1ccc(S(=O)(=O)N(CC(C)C)C[C@@H](O)[C@H](Cc2ccccc2)NC(=O)c2cc3ccccc3oc2=O)cc1` has an IC50 [2] of 0.0728 µM, an IC50 [4] of 474 µM and an inhibition at 10 µM [5] of 44.8%.

Work on `O=C1Nc2ccc(Cl)cc2[C@@](C#CC2CC2)(C(F)(F)F)O1` [EFAVIRENZ] yielded an inhibition at 10 µM [1] of 100%.

`Cc1ccnc2c1NC(=O)c1cccnc1N2C1CC1` [NEVIRAPINE] was tested, and the inhibition at 0.1 µM [6] was 77%.
